Test results: ChEMBL document CHEMBL1158140, “Abietane diterpenoids from Salvia pachyphylla and S. clevelandii with cytotoxic activity against human cancer cell lines” (2006)

Legend:
Format in all cases: functional
[1] = tested on: A2780; test: Cytotoxicity against human A2780 cells after 48 hrs by SRB assay; conditions: A2780, 48 h
Method in brief: (§1)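 RPMI 1640 with 5% heat-inactivated FCS and 2 mM L-glutamine, 37 °C, 5% CO2. Seeded per well at 6000 (SW1573, HBL-100), 7000 (A2780), 12 000 (WiDr) or 15 000 (T-47D). Triplicate, 1-100 µM from day 1 for 48 h; DMSO 0.25% v/v control. TCA-fixed, SRB OD 490 nm. Percentage growth from T0, T and control ODs gives GI50, mean ± SD of 3-5 experiments.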

[2] = tested on: SW1573; test: Cytotoxicity against human SW1573 cells after 48 hrs by SRB assay; conditions: SW1573, 48 h; method in brief: as §1
[3] = tested on: WiDr; test: Cytotoxicity against human WiDr cells after 48 hrs by SRB assay; method in brief: as §1
[4] = tested on: T47D; test: Cytotoxicity against human T47D cells after 48 hrs by SRB assay; method in brief: as §1
[5] = tested on: HBL-100; test: Cytotoxicity against human HBL100 cells after 48 hrs by SRB assay; conditions: HBL-100, 48 h; method in brief: as §1

SMILES | GI50 [1] | GI50 [2] | GI50 [3] | GI50 [4] | GI50 [5]
CC(C)C1=C[C@]2(O)CC[C@H]3C(C)(C)CCC[C@]3(C)C2=CC1=O | 19 µM | 29 µM | 83 µM | 82 µM | 26 µM
CC(CO)c1cc2c(c(O)c1O)[C@@]13CCCC(C)(C)[C@@H]1C[C@@H]2OC3=O (stereo not given in full) | 3.6 µM | 9 µM | 28 µM | 35 µM | 3.6 µM
CC(C)c1cc2c(c(O)c1O)[C@@]13CCCC(C)(C)[C@@H]1C[C@@H]2OC3 | 5.4 µM | 22 µM | 32 µM | 32 µM | 4.6 µM
COc1cc2c(cc1C(C)C)C(=O)C=C1C(C)(C)CCC[C@@]12C | 16 µM | 18 µM | 29 µM | 33 µM | 16 µM
CC(C)c1cc2c(c(O)c1O)[C@@]13CCCC(C)(C)[C@@H]1C[C@@H]2OC3=O [CARNOSOL] | 3.6 µM | 10 µM | 26 µM | 24 µM | 3.9 µM
CC(C)c1cc2c(c(O)c1O)[C@@]13CCCC(C)(C)[C@@H]1[C@@H](O)[C@@H]2OC3=O [ISOROSMANOL] | 19 µM | 23 µM | > 100 µM | > 100 µM | 17 µM
CC(C)C1=C[C@@]23CC[C@H]4C(C)(C)CCC[C@]4(CO2)C3=C(O)C1=O [PACHYPHYLLONE] | 14 µM | 23 µM | 36 µM | 32 µM | 22 µM
CC(C)c1cc(C=O)c2c(c1O)OC(=O)[C@@]21CCCC(C)(C)[C@@H]1C=O [ROSMADIAL] | 36 µM | 32 µM | 59 µM | 48 µM | 26 µM
